These results are taken from ChEMBL document CHEMBL3351805, “Giffonins A-I, antioxidant cyclized diarylheptanoids from the leaves of the hazelnut tree (Corylus avellana), source of the Italian PGI product "Nocciola di Giffoni"” (J Nat Prod, 2015).

Assay [1] relates to Plasma. In words: Antioxidant activity in human plasma assessed as H2O2-induced lipid peroxidation at 10 uM after 30 mins by TBARS assay. It counts as functional, cell-free. In a few lines: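 Fresh plasma from medication-free human donors, incubated 30 min at 37 °C with compound (final 0.1–100 μM; DMSO <0.05% final) plus 2 mM H₂O₂. Stopped on ice, then mixed with an equal volume of cold 20% TCA in 0.6 M HCl and spun. Supernatant heated 15 min with 0.12 M TBA in 0.26 M Tris pH 7.0. TBARS read at 532 nm (ε = 156 000 M⁻¹ cm⁻¹). n=3 independent experiments.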

For assay [2], the system named is Plasma. In words: Antioxidant activity in human plasma assessed as H2O2/Fe2+-induced lipid peroxidation at 10 uM after 30 mins by TBARS assay. It counts as functional, cell-free. A digest of the protocol: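 Reaction stopped on ice; TCA/HCl precipitation, centrifugation at 1200g. Supernatant boiled 15 min with thiobarbituric acid in Tris pH 7.0. A532 converted to TBARS via ε = 156 000 M⁻¹ cm⁻¹. Three independent experiments; paired Student's t test.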

As a reminder, the inhibition is the share of the control response that was lost under treatment. `COc1c2cc(c(OC)c1O)Oc1ccc(cc1)CC[C@@H](O)/C=C/C=C\2`: the inhibition with Plasma [1] amounted to 37.6%; with Plasma [2], 35.5%.

Consider `COc1c2cc(c(OC)c1O)Oc1ccc(cc1)CCCC[C@@H](O)/C=C\2`, for which the inhibition came to 20.8% in the assay on Plasma [1] and 30.8% in the assay with Plasma [2].

For `COc1cc(/C=C/C(=O)CC(=O)/C=C/c2ccc(O)c(OC)c2)ccc1O`, the inhibition in the assay with Plasma [1] is 19.2%; with Plasma [2], 18.6%.

As to `COc1c2cc(c(OC)c1O)Oc1ccc(cc1)CCC(=O)CC/C=C/2`, the inhibition with Plasma [1] worked out at 8.1%; with Plasma [2] it was 36.8%.

Turning to `COc1c2cc(c(OC)c1O)Oc1ccc(cc1)[C@@H](O)CC(=O)CC/C=C/2`, the inhibition turned out to be 2.2% in the assay with Plasma [1] and 7.3% in the assay with Plasma [2].

Regarding `COc1c(O)cc2cc1Oc1ccc(cc1)CC[C@@H](O)/C=C/C=C\2`, the inhibition was 55.8% in the assay with Plasma [1] and 50.6% in the assay on Plasma [2].

For the compound `COc1c2cc(c(OC)c1O)Oc1ccc(cc1)CCC(=O)CC/C=C\2`, the values for the inhibition in the assay on Plasma [1] and in the assay with Plasma [2] were 64.3% and 63.2%, respectively.

As for `COc1c2cc(c(OC)c1O)Oc1ccc(cc1)CC[C@@H](O)CC/C=C\2`, the inhibition in the assay on Plasma [1] stood at 16.4%; in the assay with Plasma [2], 28.2%.

In the case of `COc1c2cc(c(OC)c1O)Oc1ccc(cc1)CCC(=O)C[C@@H](O)/C=C\2`, the inhibition in the assay on Plasma [1] came out at 12.1%; with Plasma [2], 12%.

For `O=C1/C=C/CCc2ccc(O[C@@H]3O[C@H](CO)[C@@H](O)[C@H](O)[C@H]3O)c(c2)-c2cc(ccc2O[C@@H]2OC[C@H](O)[C@H](O)[C@H]2O)CC1`, the inhibition in the assay with Plasma [1] was determined as 12.6%; in the assay with Plasma [2], 18.1%.
